Experimental data as given in ChEMBL document CHEMBL3616444, “Design, synthesis and pharmacological evaluation of pyrimidobenzothiazole-3-carboxylate derivatives as selective L-type calcium channel blockers” (Bioorg Med Chem, 2015).

Assays:
[1] = biological target: Myosin light chain kinase, smooth muscle (Homo sapiens, UniProt Q15746); experiment: Inhibition of MLCK (unknown origin) incubated for 15 mins using [gamma-32P]-ATP by scintillation counting method
Outline: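 Active MLCK thawed on ice with kinase assay and dilution buffers and substrate; reaction with γ-32P-ATP incubated 15 min at 30 °C in a water bath, spotted on phosphocellulose P81 paper, washed three times ~10 min in 1% phosphoric acid. Radioactivity by scintillation counting, blank-corrected cpm converted to specific activity (nmol/min/mg); IC50 from log plots, at least five determinations per concentration.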

[2] = Inhibition of porcine kidney ACE assessed as reduction in hippuryl-histidyl-leucine hydrolysis to hippuric acid release incubated for 30 mins high-throughput colorimetric method; parameters: species or system Sus scrofa
Outline: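 Porcine kidney ACE in 1 M sodium borate buffer pH 8.2 with 0.3 M NaCl and 5 mM HHL substrate (stock); 37 °C for 30 min, stopped with 1 M HCl. Released hippuric acid complexed with pyridine and benzene sulfonyl chloride, cooled on ice, yellow colour read at 410 nm; IC50 from log plots, at least five determinations per concentration.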

[3] = system: Rattus norvegicus; experiment: Antihypertensive activity in Norwegian albino rat model of DOCA-salt-induced hypertension assessed as inhibition of systolic blood pressure at 10 mg/kg, po after 1 hr by non-invasive tail cuff method relative to control; format: functional
Outline: (§1)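 DOCA-salt hypertensive rats; systolic pressure by tail cuff after 10 mg/kg, recorded hourly from 0 to 10 h; percent inhibition computed. Data as mean ± SEM, repeated-measures ANOVA.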

[4] = system: Rattus norvegicus; experiment: Antihypertensive activity in Norwegian albino rat model of DOCA-salt-induced hypertension assessed as inhibition of systolic blood pressure at 10 mg/kg, po after 2 hrs by non-invasive tail cuff method relative to control; format: functional; outline: as §1
[5] = system: Rattus norvegicus; experiment: Antihypertensive activity in Norwegian albino rat model of DOCA-salt-induced hypertension assessed as inhibition of systolic blood pressure at 10 mg/kg, po after 3 hrs by non-invasive tail cuff method relative to control; format: functional; outline: as §1
[6] = system: Rattus norvegicus; experiment: Antihypertensive activity in Norwegian albino rat model of DOCA-salt-induced hypertension assessed as inhibition of systolic blood pressure at 10 mg/kg, po after 4 hrs by non-invasive tail cuff method relative to control; format: functional; outline: as §1
[7] = system: Rattus norvegicus; experiment: Antihypertensive activity in Norwegian albino rat model of DOCA-salt-induced hypertension assessed as inhibition of systolic blood pressure at 10 mg/kg, po after 5 hrs by non-invasive tail cuff method relative to control; format: functional; outline: as §1
[8] = system: Rattus norvegicus; experiment: Antihypertensive activity in Norwegian albino rat model of DOCA-salt-induced hypertension assessed as inhibition of systolic blood pressure at 10 mg/kg, po after 6 hrs by non-invasive tail cuff method relative to control; format: functional; outline: as §1
[9] = system: Rattus norvegicus; experiment: Antihypertensive activity in Norwegian albino rat model of DOCA-salt-induced hypertension assessed as inhibition of systolic blood pressure at 10 mg/kg, po after 7 hrs by non-invasive tail cuff method relative to control; format: functional; outline: as §1
[10] = system: Rattus norvegicus; experiment: Antihypertensive activity in Norwegian albino rat model of DOCA-salt-induced hypertension assessed as inhibition of systolic blood pressure at 10 mg/kg, po after 8 hrs by non-invasive tail cuff method relative to control; format: functional; outline: as §1
[11] = system: Rattus norvegicus; experiment: Antihypertensive activity in Norwegian albino rat model of DOCA-salt-induced hypertension assessed as inhibition of systolic blood pressure at 10 mg/kg, po after 9 hrs by non-invasive tail cuff method relative to control; format: functional; outline: as §1
[12] = system: Rattus norvegicus; experiment: Antihypertensive activity in Norwegian albino rat model of DOCA-salt-induced hypertension assessed as inhibition of systolic blood pressure at 10 mg/kg, po after 10 hrs by non-invasive tail cuff method relative to control; format: functional; outline: as §1
[13] = system: Rattus norvegicus; experiment: Antihypertensive activity in Norwegian albino rat assessed as inhibition of systolic blood pressure at 10 mg/kg, po after 0.15 hrs by invasive carotid artery cannulation method relative to control; format: functional
[14] = system: Rattus norvegicus; experiment: Antihypertensive activity in Norwegian albino rat assessed as inhibition of systolic blood pressure at 10 mg/kg, po after 0.3 hrs by invasive carotid artery cannulation method relative to control; format: functional
[15] = system: Rattus norvegicus; experiment: Antihypertensive activity in Norwegian albino rat assessed as inhibition of systolic blood pressure at 10 mg/kg, po after 1 hr by invasive carotid artery cannulation method relative to control; format: functional
[16] = system: Rattus norvegicus; experiment: Antihypertensive activity in Norwegian albino rat assessed as inhibition of systolic blood pressure at 10 mg/kg, po after 2 hrs by invasive carotid artery cannulation method relative to control; format: functional
[17] = system: Rattus norvegicus; experiment: Antihypertensive activity in Norwegian albino rat assessed as inhibition of systolic blood pressure at 10 mg/kg, po after 3 hrs by invasive carotid artery cannulation method relative to control; format: functional
[18] = system: Rattus norvegicus; experiment: Antihypertensive activity in Norwegian albino rat assessed as inhibition of systolic blood pressure at 10 mg/kg, po after 4 hrs by invasive carotid artery cannulation method relative to control; format: functional
[19] = system: Rattus norvegicus; experiment: Gastrointestinal toxicity in Norwegian rat assessed as ulcerative index at 50 mg/kg, po after 17 hrs; format: organism-based; settings: in vivo
[20] = physchem; settings: buffer, pH 7.4

Myosin light chain kinase, smooth muscle, sequence (Q15746 whole entry): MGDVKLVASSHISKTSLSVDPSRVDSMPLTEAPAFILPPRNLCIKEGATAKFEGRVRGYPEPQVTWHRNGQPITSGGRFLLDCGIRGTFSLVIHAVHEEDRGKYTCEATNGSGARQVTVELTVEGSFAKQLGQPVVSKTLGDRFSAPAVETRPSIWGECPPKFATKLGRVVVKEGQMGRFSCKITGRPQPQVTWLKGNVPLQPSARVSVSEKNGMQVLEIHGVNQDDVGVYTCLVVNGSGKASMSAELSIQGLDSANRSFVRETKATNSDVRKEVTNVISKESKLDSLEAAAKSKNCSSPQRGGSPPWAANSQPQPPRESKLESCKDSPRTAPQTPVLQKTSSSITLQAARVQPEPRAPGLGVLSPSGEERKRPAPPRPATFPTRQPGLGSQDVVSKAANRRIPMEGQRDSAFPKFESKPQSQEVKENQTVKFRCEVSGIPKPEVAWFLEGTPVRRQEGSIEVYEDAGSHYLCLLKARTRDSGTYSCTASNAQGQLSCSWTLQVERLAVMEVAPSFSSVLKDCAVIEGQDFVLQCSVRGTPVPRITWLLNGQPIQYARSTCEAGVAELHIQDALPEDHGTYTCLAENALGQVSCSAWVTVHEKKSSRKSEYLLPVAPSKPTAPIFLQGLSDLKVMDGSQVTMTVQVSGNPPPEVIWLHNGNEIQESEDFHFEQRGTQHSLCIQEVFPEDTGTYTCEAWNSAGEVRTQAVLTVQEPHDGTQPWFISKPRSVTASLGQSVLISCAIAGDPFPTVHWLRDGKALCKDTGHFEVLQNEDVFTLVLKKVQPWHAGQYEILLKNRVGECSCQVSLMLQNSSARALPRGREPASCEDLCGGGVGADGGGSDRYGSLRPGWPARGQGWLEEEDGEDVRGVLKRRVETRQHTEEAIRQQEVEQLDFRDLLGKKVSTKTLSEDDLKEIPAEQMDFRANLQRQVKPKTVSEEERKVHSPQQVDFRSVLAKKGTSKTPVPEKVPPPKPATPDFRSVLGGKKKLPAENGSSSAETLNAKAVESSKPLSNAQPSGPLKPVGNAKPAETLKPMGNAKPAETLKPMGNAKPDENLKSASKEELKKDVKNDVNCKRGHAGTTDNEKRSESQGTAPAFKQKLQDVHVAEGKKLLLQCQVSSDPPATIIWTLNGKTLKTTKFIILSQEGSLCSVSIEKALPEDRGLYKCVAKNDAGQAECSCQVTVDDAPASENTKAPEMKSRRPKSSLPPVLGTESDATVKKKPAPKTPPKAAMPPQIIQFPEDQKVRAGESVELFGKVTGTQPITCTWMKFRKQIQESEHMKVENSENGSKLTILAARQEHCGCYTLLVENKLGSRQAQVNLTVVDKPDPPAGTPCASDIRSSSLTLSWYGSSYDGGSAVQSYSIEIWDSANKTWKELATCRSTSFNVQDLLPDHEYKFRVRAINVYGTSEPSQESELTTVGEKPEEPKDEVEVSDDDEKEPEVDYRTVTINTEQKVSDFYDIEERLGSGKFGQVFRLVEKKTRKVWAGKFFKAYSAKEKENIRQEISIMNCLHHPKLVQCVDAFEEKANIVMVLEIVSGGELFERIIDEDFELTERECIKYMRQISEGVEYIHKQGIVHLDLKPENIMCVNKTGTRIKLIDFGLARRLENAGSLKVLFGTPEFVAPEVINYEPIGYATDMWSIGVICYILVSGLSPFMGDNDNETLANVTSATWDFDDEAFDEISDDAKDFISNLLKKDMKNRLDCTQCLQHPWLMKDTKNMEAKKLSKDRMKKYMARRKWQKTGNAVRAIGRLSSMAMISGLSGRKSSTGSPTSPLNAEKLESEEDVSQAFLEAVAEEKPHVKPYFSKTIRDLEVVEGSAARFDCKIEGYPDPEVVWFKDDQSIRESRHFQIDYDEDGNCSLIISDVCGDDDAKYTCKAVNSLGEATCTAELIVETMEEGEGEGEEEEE

Structure (SMILES)	IC50 ([1]; read-out: IC50)	IC50 [2]	inhibition in vivo at 10 mg/kg [3]	inhibition in vivo at 10 mg/kg [4]	inhibition in vivo at 10 mg/kg [5]	inhibition in vivo at 10 mg/kg [6]	inhibition in vivo at 10 mg/kg [7]	inhibition in vivo at 10 mg/kg [8]	inhibition in vivo at 10 mg/kg [9]	inhibition in vivo at 10 mg/kg [10]	inhibition in vivo at 10 mg/kg [11]	inhibition in vivo at 10 mg/kg [12]	IC50 ([1]; read-out: pIC50 (converted))	other results
Cc1cc(C)nc(Nc2nc3ccccc3s2)n1	> 100 µM	> 100 µM	0.44%	0%	0.44%	1.33%	5.33%	7.11%	8.44%	8.44%	8.89%	8.89%	–	–
CC(=O)c1c(C)nc(Nc2nc3ccccc3s2)nc1C	> 100 µM	> 100 µM	0.88%	0.44%	0.88%	2.21%	5.31%	7.08%	7.52%	7.52%	7.96%	8.41%	–	–
CCOC(=O)C1=C(C)NC(OC)N(CC(=O)c2ccc(OC)cc2)C1c1ccc(Cl)cc1 (stereo unspecified)	18.2 µM	> 100 µM	–	–	–	–	–	–	–	–	–	–	5490 µM	–
COC(=O)C1=C(C)N=C2Sc3ccccc3N2C1c1ccccc1Cl (stereo unspecified)	9.8 µM	> 100 µM	1.77%	2.65%	14.6%	18.1%	22.6%	24.8%	27%	28.8%	31.4%	33.6%	10200 µM	–
COC(=O)C1=C(C)N=C2Sc3ccccc3N2C1c1ccc(Cl)cc1 (stereo unspecified)	9.1 µM	> 100 µM	2.65%	11.5%	14.6%	24.8%	28.8%	28.8%	31.4%	33.6%	38%	40.3%	11000 µM	inhibition in vivo at 10 mg/kg [13]: 2.21%; inhibition in vivo at 10 mg/kg [14]: 4.42%; inhibition in vivo at 10 mg/kg [15]: 15.9%; inhibition in vivo at 10 mg/kg [16]: 24.8%; inhibition in vivo at 10 mg/kg [17]: 31%; inhibition in vivo at 10 mg/kg [18]: 49.6%; UI [19]: 0.36; logD [20]: 5.44
COC(=O)C1=C(C)N=C2Sc3ccccc3N2C1c1ccccc1O (stereo unspecified)	4.3 µM	> 100 µM	3.57%	8.48%	19.6%	24.1%	26.3%	33%	36.6%	42%	43.8%	46.4%	23300 µM	–
COC(=O)C1=C(C)N=C2Sc3ccccc3N2C1c1ccc(O)cc1 (stereo unspecified)	4.21 µM	> 100 µM	3.51%	7.89%	19.7%	25.4%	29.4%	34.2%	38.2%	39.5%	40.8%	42.1%	23800 µM	–
COC(=O)C1=C(C)N=C2Sc3ccccc3N2C1c1ccc(N(C)C)cc1 (stereo unspecified)	4.37 µM	> 100 µM	1.77%	2.65%	14.6%	18.1%	22.6%	24.8%	27%	28.8%	31.4%	33.6%	22900 µM	–
CCOC(=O)C1=C(C)N=C2Sc3ccccc3N2C1c1ccccc1Cl (stereo unspecified)	10.8 µM	> 100 µM	1.77%	2.65%	14.6%	18.1%	22.6%	24.8%	27%	28.8%	31.4%	33.6%	9260 µM	–
CCc1nc(Nc2nc3ccccc3s2)nc(C)c1C(C)=O	> 100 µM	> 100 µM	0.44%	0%	0.44%	1.33%	6.22%	7.56%	8%	8%	8.44%	8.89%	–	–
CCOC(=O)C1=C(C)NC(OC)N(CC(=O)c2ccc(Cl)cc2)C1c1ccc(Cl)cc1 (stereo unspecified)	41.3 µM	> 100 µM	–	–	–	–	–	–	–	–	–	–	2420 µM	–
CCOC(=O)C1=C(C)NC(OC)N(CC(=O)c2ccc(Cl)cc2)C1c1ccc(O)cc1 (stereo unspecified)	15.2 µM	> 100 µM	–	–	–	–	–	–	–	–	–	–	6580 µM	–
